# This is a sample that favours compounds with a hit; in the whole collection about 4.8% have one here.
# PTK2B oligo ant: Pyk2 (human) oligomerization antagonism. Q14289. z-score (the deposit names both 25 µM and 10 µM). Q293 cells, Pyk2 FERM NanoBiT luminescence; active compounds read low. AID 1347419. 99,000 tested, 0.83% active;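 active = Z-score of -3 or lower, scaled per plate to the spread of control and sample wells; inactive = z-score above -3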;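 also: negative z-score means lost luminescence so less FERM oligomerization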
# Target sequence (Q14289 whole entry, looked up): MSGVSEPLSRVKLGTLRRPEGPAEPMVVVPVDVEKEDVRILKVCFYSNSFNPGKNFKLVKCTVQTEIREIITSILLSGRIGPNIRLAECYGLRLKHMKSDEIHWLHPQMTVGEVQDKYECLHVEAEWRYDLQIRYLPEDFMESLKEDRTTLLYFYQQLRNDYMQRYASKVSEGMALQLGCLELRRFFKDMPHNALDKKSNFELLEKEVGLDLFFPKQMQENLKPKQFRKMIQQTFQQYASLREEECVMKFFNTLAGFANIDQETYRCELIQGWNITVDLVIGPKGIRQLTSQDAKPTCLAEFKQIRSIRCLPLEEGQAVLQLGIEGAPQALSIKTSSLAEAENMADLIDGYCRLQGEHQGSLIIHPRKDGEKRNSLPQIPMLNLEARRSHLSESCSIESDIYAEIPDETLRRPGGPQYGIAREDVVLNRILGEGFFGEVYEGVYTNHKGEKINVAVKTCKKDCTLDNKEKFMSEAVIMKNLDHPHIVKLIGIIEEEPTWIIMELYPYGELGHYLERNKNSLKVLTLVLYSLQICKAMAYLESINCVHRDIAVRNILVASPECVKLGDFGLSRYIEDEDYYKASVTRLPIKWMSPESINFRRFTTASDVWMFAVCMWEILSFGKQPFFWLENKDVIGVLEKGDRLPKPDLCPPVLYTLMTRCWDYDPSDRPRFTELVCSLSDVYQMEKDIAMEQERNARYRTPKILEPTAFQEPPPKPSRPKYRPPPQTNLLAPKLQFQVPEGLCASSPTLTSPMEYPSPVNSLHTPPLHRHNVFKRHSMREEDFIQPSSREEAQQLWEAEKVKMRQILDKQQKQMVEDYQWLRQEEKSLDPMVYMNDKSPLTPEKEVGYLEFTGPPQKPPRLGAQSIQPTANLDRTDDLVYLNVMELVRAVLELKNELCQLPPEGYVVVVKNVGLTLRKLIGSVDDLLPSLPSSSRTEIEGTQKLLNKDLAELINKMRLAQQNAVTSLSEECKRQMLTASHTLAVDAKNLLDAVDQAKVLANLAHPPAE
# ERa SRC1 inh: blocks coactivator binding to human estrogen receptor alpha; P03372; TR-FRET ER-alpha LBD / SRC-1 peptide, estradiol-bound; inhibition, % at 25.6 µM; 86,000 tested, 1.7% active; AID 629; in the data active = inhibition above about 50%
# ERb SRC1 inh: ER-beta (human) coactivator binding inhibition; TR-FRET ER-beta LBD / SRC1-Cy5 peptide binding; receptor agonist-loaded with 1 µM estradiol; Q92731; 86,000 tested, 1.3% active; inhibition, % at 25.6 µM;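 active = compounds whose percent inhibition of the receptor-coactivator binding signal exceeds about 50% in the single-dose screen, limit read from the data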
# SF-1 act: activators of human nuclear receptor SF-1. CHO-K1 Gal4-SF-1 LBD luciferase reporter; % increase over DMSO SF-1-specific signal. Q13285. activation, % at 10 µM. AID 522. 65,000 tested, 1.9% active;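 active = activation above the mean activation of all tested compounds plus 3 SD, cut at about 50% in these data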
#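 material = CHO-K1 cells with Gal4–hSF-1 LBD chimera plus Gal4-driven luciferase | compound = 10 µM single point, 1% DMSO | incubation = 20 h compound exposure at 37 °C after 1 h cell settling | measured by = SteadyLite luciferase luminescence | evaluation = percent activation relative to DMSO median and mock-transfected background | control set = DMSO negative control and −SF1 background wells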
# ERa coact pot: ER-alpha (human) coactivator binding potentiation; 86,000 tested, 1.3% active; P03372; TR-FRET ERalpha-LBD/SRC-Cy5 coactivator binding, 2 h; 100 = basal binding, no effect; coactivator binding (% of control), % at 25.6 µM; in the data active = activity above about 200%;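 also: binding measured in presence of low estradiol as agonist stimulus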
# RORA act: activates the human nuclear receptor RORA; P35398; CHO-K1 Gal4-RORA LBD luciferase reporter, luminescence; percent increase over mock-subtracted basal signal; activation, % at 10 µM; 65,000 tested, 1.5% active; AID 560;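 active = activation above the mean of all tested compounds plus 3 SD, cut at about 49% in these data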
# A number is an active result; . = inactive; / = not tested or not shown; + = active, no number; [ ] = remark or other dose.
SMILES,PTK2B oligo ant,ERa SRC1 inh,ERb SRC1 inh,SF-1 act,ERa coact pot,RORA act
O=C(NCCc1ccccc1)c1cnn2c(C(F)F)cc(C3CC3)nc12,.,.,.,.,.,.
CCc1c(C#N)c(SCCC(=O)Nc2cccc(OC)c2)nc2c1C(=O)CC(C)(C)C2,.,/,/,/,/,/
COC(=O)CCC/C=C1/SCC(NC(=O)c2ccccc2)C1O (configuration not stated),.,.,.,.,213,.
Cc1cccc(OCC(=O)O/N=C(\N)Cc2ccc(Cl)cc2)c1,.,.,.,/,.,/
O=C(c1cc(C2CC2)nc2ccc(Br)cc12)N1N=C(C(F)F)CC1(O)C(F)F (configuration not stated),-3.3,.,.,/,.,/
CN(CCC#N)C(=O)CSc1ncnc2sc(-c3ccccc3)cc12,.,.,.,.,.,52
Cc1ccc(-n2nc3ccc(NC(=O)c4ccco4)cc3n2)cc1,.,71[fluorescence artefact?],.,/,.,/
O=C(Nc1nnc(C2CCCCC2)s1)c1ccco1,.,.,.,70,.,.
COc1cccc(NC(=O)c2ccco2)c1,.,.,.,.,.,54
Cc1nccn1-c1cc(C(C)C)c(C#N)c2nc3ccccc3n12,/,.,.,.,.,.
COc1ccccc1-n1cnc2cc(NCc3cccs3)ccc21,.,.,.,/,.,/
CCN(CC)c1c(-c2ccccc2)c2cc(C)ccc2[nH]c1=O,/,.,.,.,248[fluorescence artefact?],.
O=C(CSc1nnc(-c2cccs2)o1)c1cccs1,.,.,.,98,.,.
Cc1ccc(-n2c(C)cc(C(=S)N3CCOCC3)c2C)cc1C,.,/,/,/,/,/
O=C(CSc1ncnc2c1oc1ccccc12)Nc1cccc(F)c1,.,.,50[fluorescence artefact?],.,370[fluorescence artefact?],.
Cn1c(SCc2nc3ccccc3c(=O)[nH]2)nnc1-c1ccco1,.,.,.,.,.,.
CCc1nc(NCc2ccccn2)c2oc3ccccc3c2n1,-3,.,.,.,.,.
Cc1cccc(N(CC(=O)NC2CCCCC2)C(=O)CCC(=O)Nc2cc(C)ccn2)c1,/,/,/,.,/,.
Cc1nn2c(=O)cc(COC(=O)c3ccc(S(=O)(=O)N4CCCCC4)cc3)nc2s1,.,.,.,/,.,/
CCOc1ccc2nc(N3CCCCCC3)sc2c1,.,.,.,58,.,.
CCn1c(=O)cc(OCC(=O)Nc2ccc(C)cn2)c2ccccc21,.,.,.,.,.,.
CCOC(=O)N1CCC(NC(=O)CSc2cc(=O)n(C)c3ccc(Cl)cc23)CC1,/,.,.,.,.,.
COc1ccc(OCC(=O)N2CCN(c3cccc(C(F)(F)F)c3)CC2)cc1,.,.,.,.,.,.
O=C(Nc1nnc(C2CCCCC2)s1)c1cccs1,.,.,.,54,.,.
COc1cc2cc(C#N)c(SCC(=O)N3CCOCC3)nc2cc1OC,.,.,.,/,.,/
SMILES,PTK2B oligo ant,ERa SRC1 inh,ERb SRC1 inh,SF-1 act,ERa coact pot,RORA act
O=C(NC1CCCCC1)C(c1ccccc1)N1CCc2ccccc21 (configuration not stated),/,99[fluorescence artefact?],.,/,.,/
C/C(N)=C(/C#N)C(=O)CSc1nnc(Cc2ccccc2F)n1N,.,69,81,.,.,.
CC(=O)NC(C)C(=O)OCC(=O)Nc1ccc(Br)cc1 (configuration not stated),.,78,.,/,.,/
Cc1cc(C)nc(N2CCCC(C(=O)NC(C)CCc3ccco3)C2)n1 (configuration not stated),.,.,.,.,.,.
CCOc1cccc(C(=O)NC2CCCCC2)c1,.,.,.,52,.,.
Clc1ccc(OCc2nc(-c3ccncc3)no2)c(Cl)c1,.,.,.,86,.,.
COc1ccc2cc(CN(CC3COCCO3)S(=O)(=O)c3ccc(Cl)cc3)c(=O)[nH]c2c1 (configuration not stated),.,.,.,.,234[fluorescence artefact?],.
Cc1ccccc1NC(=O)Cn1nnc(-c2ccc(N3CCOCC3)cc2)n1,.,.,.,.,.,.
CCOc1ccc2cc(C#N)c(SCC(=O)N3CCC(C)CC3)nc2c1,.,.,.,.,337[fluorescence artefact?],.
CCCCn1c(N)c(-c2nc3ccccc3s2)c2c([N+](=O)[O-])nn(C)c(=O)c21,.,/,/,/,/,/
CCOC(=O)N1CCN(C(=O)c2ccc3c(=O)n(CCc4ccccc4)c(=S)[nH]c3c2)CC1,.,.,.,.,.,.
Cc1nnc(SCc2ccc(Cl)cc2)n1CC1CCCO1 (configuration not stated),.,.,.,.,.,.
COc1cc(C(=O)Nc2ccc(-c3nc4cc(C)ccc4o3)c(O)c2)cc(OC)c1OC,.,.,.,.,246,.
CCOC(=O)c1sc(NC(=O)c2ccco2)nc1-c1ccccc1,/,.,.,.,271[fluorescence artefact?],.
CN1/C(=C/C2CC(=O)N(c3ccc([N+](=O)[O-])cc3)C2=O)C(C)(C)c2ccccc21 (configuration not stated),.,.,.,/,.,/
Cc1ccc(C)c(C(=O)c2c(C)nc3sccn23)c1,.,.,.,.,.,.
N#Cc1sc2nc(-c3cccs3)cc(-c3ccc(F)cc3)c2c1N,.,/,/,/,/,/
COc1cccc(C(=O)Nc2cnc(NC(=O)c3ccco3)cc2C)c1,.,.,.,.,.,.
C=CCNC(=O)c1ccccc1NC(=O)c1ccccc1C,.,.,.,/,.,/
COc1ccc(-c2ccc(-c3noc(-c4cccc(OC)c4)n3)c(OC)n2)cc1,.,/,/,.,/,.
Cc1c(C#N)c(SCC(N)=O)nc2c1CCCC2,.,.,.,.,.,.
Cn1c(CN2CCCC2)nc2cc(NC(=O)c3ccco3)ccc21,.,.,.,50,.,.
Nn1c(Cc2ccccc2F)nnc1SCn1nnc2ccccc2c1=O,.,.,.,.,.,.
Cc1nn(-c2ccccn2)c(C)c1Oc1ccccc1O,.,.,.,.,.,.
Cc1c(NC(=O)CC2CC(C)OC2=O)c(=O)n(-c2ccccc2)n1C (configuration not stated),.,.,.,.,.,.
Cc1nc2sc(-c3ccccc3)cc2c(=O)n1-n1cccc1,.,.,.,89,.,.
CCOc1ccc(NC(=O)CSCc2cnn(-c3ccccc3)c2-n2cccc2)cc1,.,.,.,/,.,/
CCOC(=O)N1CCN(C(=O)c2ccc3c(=O)n(CCC4=CCCCC4)c(=S)[nH]c3c2)CC1,.,.,.,.,208,.
COCCn1c(-c2ccc(-c3ccccc3Cl)o2)nc2c1c(=O)[nH]c(=O)n2CC(C)C,.,.,.,.,208,.
Cc1cc(C)n(-c2nc(Nc3ccccc3C(F)(F)F)nc(-n3nc(C)cc3C)n2)n1,-3.51,.,.,/,.,/
